Data: ChEMBL document CHEMBL1143331, “The synthesis and structure-activity relationship of substituted N-phenyl anthranilic acid analogs as amyloid aggregation inhibitors” (Bioorg Med Chem Lett, 2009)
Active and inactive are the calls of the source. No cut-off for these calls is given here.

Tests used:
[1] = Inhibition of amyloid beta (1 to 40) aggregation by beta amyloid self seeding thioflavin T assay
How it was run: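 Compound was incubated with 30 μM Aβ(1-40) in 50 mM NaPi, 150 mM NaCl, 1 M urea, 0.02% w/v NaN3, pH 7.5. Thioflavin T at 5 µM was added after fibril formation, and fluorescence was read as β-sheet fibril content. IC50 came from eight concentrations by logit transformation of the titration curves. Values are the mean of two separate experiments.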

[2] = Inhibition of amyloid beta (1 to 40) aggregation by beta amyloid self seeding radioassay
How it was run: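 Aβ(1-40) at 30 μM unlabeled, plus a tracer amount of 125I-Aβ(1-40), incubated with compound in 50 mM NaPi, 150 mM NaCl, 1 M urea, 0.02% w/v NaN3, pH 7.5. Radiolabeled fibrils retained on a 0.2 µm filter were measured. Eight compound concentrations were tested, and IC50 was taken by logit transformation of the titration curves. Values are the average of two separate experiments.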

Mus musculus [3] = test: Reduction in mean senile plaque area in Tg2576 mouse overexpressing human betaAPP695SWE at 200 mg/kg/day, po administered with chow; assay type: functional; design: scale not given: the % may be the effect or the level left
[4] = Inhibition of amyloid beta (1 to 40) aggregation assessed as appearance of smaller fragmented amyloid beta species at 50 uM by atomic force microscopy study
Mus musculus [5] = test: Reduction in senile plaque load in Tg2576 mouse overexpressing human betaAPP695SWE at 200 mg/kg/day, po administered with chow for 7 months; assay type: functional; design: scale not given: the % may be the effect or the level left
Mus musculus [6] = test: Reduction in senile plaque load in Tg2576 mouse overexpressing human betaAPP695SWE at 60 mg/kg/day, po administered with chow for 7 months; assay type: functional; design: scale not given: the % may be the effect or the level left
Mus musculus [7] = test: Reduction in senile plaque load in Tg2576 mouse overexpressing human betaAPP695SWE at 60 mg/kg/day, po administered with chow for 3 months; assay type: functional; design: scale not given: the % may be the effect or the level left
Mus musculus [8] = test: Reduction in mean senile plaque area in Tg2576 mouse overexpressing human betaAPP695SWE at 60 mg/kg/day, po administered with chow; assay type: functional; design: scale not given: the % may be the effect or the level left

Row | Structure (SMILES) | IC50 [1] | IC50 [2] | further results
1 | O=C(O)c1cc([N+](=O)[O-])ccc1Nc1ccc(CCc2ccccc2)cc1 | 1.5 µM | 70 µM | –
2 | O=C(O)c1cccc(Nc2ccc(CCc3ccc(Cl)c(Cl)c3)cc2)c1 | 10 µM | > 100 µM | –
3 | O=C(O)c1cc([N+](=O)[O-])ccc1Nc1ccc(CCCc2ccc(Cl)c(Cl)c2)cc1 | 1 µM | > 100 µM | –
4 | O=C(O)c1cc([N+](=O)[O-])ccc1Nc1ccc(CCN2CCC3CCCCC3C2)cc1 (stereo not given) | 1 µM | 5 µM | –
5 | O=C(O)c1cc([N+](=O)[O-])ccc1Nc1ccc(CCc2ccc(Cl)c(Cl)c2)cc1 | 0.5 µM | 43 µM | –
6 | O=C(O)c1ccccc1Nc1ccc(CCCc2ccc(Cl)cc2Cl)cc1 | 2 µM | 2 µM | –
7 | O=C(O)c1cc(Nc2ccc(CCc3ccc(Cl)c(Cl)c3)cc2)ccc1C(F)(F)F | 35 µM | > 100 µM | –
8 | O=C(O)c1cc([N+](=O)[O-])ccc1Nc1ccc(CCc2ccc(Cl)cc2Cl)cc1 | 4 µM | 17 µM | –
9 | COc1ccc(CCCc2ccc(Nc3ccc(F)cc3C(=O)O)cc2)cc1 | 10 µM | 14 µM | –
10 | O=C(O)c1cc([N+](=O)[O-])ccc1Nc1ccc(CCc2cccc(Cl)c2)cc1 | 0.3 µM | 33 µM | –
11 | O=C(O)c1ccccc1Nc1ccc(CCc2cc(Cl)cc(Cl)c2)cc1 | 15 µM | > 100 µM | –
12 | Cc1ccc(CCc2ccc(Nc3ccc([N+](=O)[O-])cc3C(=O)O)cc2)cc1C | 2 µM | 12 µM | –
13 | O=C(O)c1ccccc1Nc1ccc(CCc2cccc(Cl)c2)cc1 | 19 µM | > 100 µM | –
14 | COc1ccc(CCCc2ccc(Nc3cc(F)ccc3C(=O)O)cc2)cc1 | 9 µM | 14 µM | –
15 | O=C(O)c1ccccc1Nc1ccc(CCCc2ccc(Cl)cc2)cc1 | 2 µM | 3 µM | –
16 | Cc1ccc(CCCc2ccc(Nc3ncccc3C(=O)O)cc2)cc1C | 9 µM | 14 µM | –
17 | COC(=O)c1ccc(Nc2ccc(CCc3ccc(Cl)c(Cl)c3)cc2)cc1 | > 100 µM | > 100 µM | –
18 | O=C(O)c1cc([N+](=O)[O-])ccc1Nc1ccc(CCc2ccc(F)c(C(F)(F)F)c2)cc1 | 0.8 µM | 3 µM | –
19 | O=C(O)c1ccccc1Nc1ccc(CCCc2ccccc2Cl)cc1 | 2 µM | 6 µM | –
20 | O=C(O)c1cc([N+](=O)[O-])ccc1Nc1ccc(CCc2ccc(Cl)c(C(F)(F)F)c2)cc1 | 1 µM | 16 µM | –
21 | O=C(O)c1cc([N+](=O)[O-])ccc1Nc1ccc(CCc2ccccc2Cl)cc1 | 0.5 µM | 3 µM | –

Row | Structure (SMILES) | IC50 [1] | IC50 [2] | further results
22 | O=C(O)c1ccccc1Nc1ccc(CCc2ccccc2)cc1 | 10 µM | 60 µM | –
23 | O=C(O)c1ccccc1Nc1ccc(CCc2ccc(Cl)c(Cl)c2)cc1 | 2 µM | > 100 µM | Activity (Mus musculus [3]): 2.1%; Activity [4]: Active; Activity (Mus musculus [5]): 44%
24 | O=C(O)c1ccc(C(F)(F)F)cc1Nc1ccc(CCc2ccc(Cl)c(Cl)c2)cc1 | 4 µM | 27 µM | –
25 | O=C(O)c1ccccc1Nc1ccc(CCCc2ccccc2)cc1 | 5 µM | 14 µM | –
26 | O=C(O)c1ccccc1Nc1ccc(CCCc2cccc(Cl)c2)cc1 | 3 µM | 4 µM | –
27 | Cc1ccc(CCCc2ccc(Nc3ccccc3C(=O)O)cc2)cc1C | 3 µM | 6 µM | –
28 | O=C(O)c1ccccc1Nc1ccc(CCN2CCC3CCCCC3C2)cc1 (stereo not given) | 1 µM | > 100 µM | –
29 | Cc1ccc(Nc2ccc(CCCc3ccc(Cl)c(Cl)c3)cc2)c(C(=O)O)c1 | > 100 µM | > 100 µM | –
30 | O=C(O)c1ccccc1Nc1ccc(CCCc2ccc(F)c(F)c2)cc1 | 5 µM | 8 µM | –
31 | COc1ccc(CCCc2ccc(Nc3ccccc3C(=O)O)cc2)cc1 | 17 µM | 30 µM | –
32 | Cc1ccc(CCc2ccc(Nc3ccccc3C(=O)O)cc2)cc1C | 10 µM | > 100 µM | –
33 | Cc1ccc(CCCc2ccc(Nc3cc(F)ccc3C(=O)O)cc2)cc1C | 5.4 µM | 12 µM | –
34 | O=C(O)c1ccccc1Nc1ccc(CCc2ccc(Cl)cc2)cc1 | 3 µM | > 100 µM | –
35 | O=C(O)c1ccccc1Nc1ccc(CCc2cccc(F)c2)cc1 | 70 µM | > 100 µM | –
36 | O=C(O)c1cc([N+](=O)[O-])ccc1Nc1ccc(CCc2ccc(Cl)cc2)cc1 | 0.4 µM | 15 µM | –
37 | O=C(O)c1cccnc1Nc1ccc(CCCc2ccc(Cl)c(Cl)c2)cc1 | 5 µM | 60 µM | –
38 | O=C(O)c1ccccc1Nc1ccc(CCc2ccc(F)c(F)c2)cc1 | 2 µM | > 100 µM | –
39 | CCCCN(CCCC)c1ccc(CCc2ccc(Nc3ccc([N+](=O)[O-])cc3C(=O)O)cc2)cc1 | 1 µM | 15 µM | –
40 | Cc1ccc(CCCc2ccc(Nc3ccc([N+](=O)[O-])cc3C(=O)O)cc2)cc1C | 6 µM | 14 µM | –
41 | O=C(O)c1ccccc1Nc1ccc(CCCc2ccc(F)c(C(F)(F)F)c2)cc1 | 3 µM | 5 µM | –
42 | O=C(O)c1ccccc1Nc1ccc(CCc2ccc(F)c(C(F)(F)F)c2)cc1 | 2 µM | > 100 µM | –

Row | Structure (SMILES) | IC50 [1] | IC50 [2] | further results
43 | Cc1ccc(CCCc2ccc(Nc3ccc(F)cc3C(=O)O)cc2)cc1C | 1 µM | > 100 µM | –
44 | O=C(O)c1ccccc1Nc1ccc(CCCc2ccc(Cl)c(Cl)c2)cc1 | 1 µM | 25 µM | Activity (Mus musculus [6]): 47%; Activity (Mus musculus [7]): 45%; Activity (Mus musculus [8]): 2.6%
45 | Cc1ccc(Nc2ccc(CCCc3ccc(C)c(C)c3)cc2)c(C(=O)O)c1 | 3 µM | 16 µM | –
46 | O=C(O)c1ccccc1Nc1ccc(CCCc2cccc(Br)c2)cc1 | 3 µM | 2 µM | –
47 | O=C(O)c1cc(Nc2ccc(CCc3ccc(Cl)c(Cl)c3)cc2)ccc1F | 3 µM | > 100 µM | –
48 | O=C(O)c1cccc(C(F)(F)F)c1Nc1ccc(CCc2ccc(Cl)c(Cl)c2)cc1 | 30 µM | > 100 µM | –
49 | Cc1ccc(CCc2ccc(Nc3ccccc3C(=O)O)cc2)cc1Cl | 1 µM | 88 µM | –
50 | O=C(O)c1ccc(Nc2ccc(CCc3ccc(Cl)c(Cl)c3)cc2)cc1 | 10 µM | > 100 µM | –
51 | O=C(O)c1ccccc1Nc1ccc(CCc2ccccc2Cl)cc1 | 5 µM | > 100 µM | –
52 | O=C(O)c1ccccc1Nc1ccc(CCc2ccc(Cl)cc2Cl)cc1 | 51 µM | > 100 µM | –
53 | O=C(O)c1c(Nc2ccc(CCc3ccc(Cl)c(Cl)c3)cc2)cccc1C(F)(F)F | 0.1 µM | 70 µM | –
54 | O=C(O)c1ccccc1Nc1ccc(CCCc2cc(Cl)cc(Cl)c2)cc1 | 3 µM | 3 µM | –
55 | Cc1ccc(CCCc2ccc(Nc3ccccc3C(=O)O)cc2)cc1 | 1 µM | 9 µM | –
56 | O=C(O)c1cc(F)ccc1Nc1ccc(CCCc2ccc(Cl)c(Cl)c2)cc1 | 1 µM | 86 µM | –
57 | O=C(O)c1cccnc1Nc1ccc(CCc2ccc(Cl)c(Cl)c2)cc1 | 2 µM | 7 µM | –
58 | O=C(O)c1cc([N+](=O)[O-])ccc1Nc1ccc(CCc2ccc(F)c(F)c2)cc1 | 4 µM | 41 µM | –
59 | CCN(CC)c1ccc(CCCc2ccc(Nc3ccccc3C(=O)O)cc2)cc1 | 1 µM | 3 µM | –
60 | CCN(CC)c1ccc(Nc2ccc(CCc3ccc(Cl)c(Cl)c3)cc2)c(C(=O)O)c1 | 53 µM | > 100 µM | –
61 | COc1ccc(CCc2ccc(Nc3ccccc3C(=O)O)cc2)cc1 | > 100 µM | > 100 µM | –
62 | Cc1ccc(Nc2ccc(CCc3ccc(Cl)c(Cl)c3)cc2)c(C(=O)O)c1 | 2 µM | > 100 µM | –
